# B2AR ag: agonists of human beta-2 adrenergic receptor inducing internalization. P07550. Am2.2-beta2AR cells, FAP receptor internalization, flow cytometry. response, % (test concentration not listed). hit rate 0.43% among 340,000;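 active = response above a set limit, near 3 SD of response in nonfluorescent compounds, cut at about 42% in these data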
# CXCR6 block: CXCR6 (human) receptor inhibition; inhibition, % at 20 µM; CHO-K1 PathHunter CXCR6 beta-arrestin, luminescence; AID 602244; hit rate 0.36% among 360,000; O00574; in the data active = inhibition above about 34%, passing the limit was not always enough;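 also: antagonist mode with CXCL16 agonist at 10 nM final; 0% = 10 nM CXCL16 with DMSO and 100% = unstimulated wells without agonist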
# EBI2 antag: antagonists of human EBI2 receptor | P32249 | EBI2 beta-arrestin recruitment, luminescence, 7a,25-OHC stimulated | inhibition, % at 5 µM | hit rate 0.81% among 360,000 | AID 651636; in the data active = inhibition above about 38%;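 also: enzyme fragment complementation signal reports receptor beta-arrestin coupling in cells; 0% = agonist plus DMSO wells and 100% = wells without agonist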
# Target sequence (P32249 whole entry, looked up, the tested form may be a part): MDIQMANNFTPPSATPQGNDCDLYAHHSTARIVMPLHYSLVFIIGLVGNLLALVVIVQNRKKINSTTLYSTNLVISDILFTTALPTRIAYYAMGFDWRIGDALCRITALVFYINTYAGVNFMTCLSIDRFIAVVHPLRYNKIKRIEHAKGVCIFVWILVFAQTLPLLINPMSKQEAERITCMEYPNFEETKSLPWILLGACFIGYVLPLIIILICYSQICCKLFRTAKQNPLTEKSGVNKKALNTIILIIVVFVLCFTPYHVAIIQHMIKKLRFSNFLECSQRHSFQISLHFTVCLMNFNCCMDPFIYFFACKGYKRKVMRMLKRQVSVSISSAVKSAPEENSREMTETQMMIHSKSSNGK
# APJ antag: antagonists of human APJ apelin receptor; P35414; CHO-K1 APJ beta-arrestin complementation, luminescence; inhibition, % at 20 µM; hit rate 0.32% among 330,000;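 active = inhibition above about 40% at 20 µM, limit read from the data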;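 also: cells challenged with 10 nM apelin-13 agonist together with compound; plate controls were apelin-13 plus DMSO wells for no effect and DMSO wells lacking apelin-13 for full effect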
# APJ ag: agonists of human APJ apelin receptor. CHO-K1 APJ PathHunter beta-arrestin, luminescence; 0% DMSO wells, 100% apelin. activation, % at 20 µM. hit rate 0.11% among 330,000. AID 2520;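 active = activation more than six SD over the plate average, tested at 20 µM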;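 also: 0% = DMSO alone and 100% = apelin-13 at 10 nM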
#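 Material: engineered CHO-K1 APJ arrestin reporter cells; amount: 1000 CHO-K1 reporter cells seeded per well; incubation: compound stimulation 90 min at 25 °C, detection 60 min; signal: luminescent beta-gal fragment complementation, chemiluminescent substrate; read-out basis: APJ agonist activity; controls: DMSO-only wells as negative, 10 nM Apelin-13 as positive control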
# CCR6 antag: blocks CCL20-driven beta-arrestin recruitment at human CCR6 | AID 493098 | inhibition, % at 20 µM | P51684 | hit rate 0.49% among 340,000 | CHO-K1 CCR6 PathHunter beta-arrestin, luminescence, CCL20-stimulated;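 active = compounds whose inhibition of the agonist-driven luminescence signal at 20 µM reaches about 50%, limit read from the data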;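 also: cells stimulated with CCL20 at 14 nM final; plate controls were DMSO with CCL20 for no effect and DMSO without agonist for full effect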
# APJ antag conf: APJ receptor antagonism confirmation; shares compounds with APJ antag; hit rate 66% among 950; APJ beta-arrestin recruitment, luminescence, antagonist mode; AID 2766; inhibition, % at 20 µM; in the data active = inhibition above about 50%
# Active calls of the source: *; . = no result given. Sampled rows, rich in hits. Any-hit rate of the full collection: about 1.8%.
SMILES,B2AR ag,CXCR6 block,EBI2 antag,APJ antag,APJ ag,CCR6 antag,APJ antag conf
CSCCC(c1nnnn1C(C)(C)C)N1CCN(C/C=C/c2ccccc2)CC1 (configuration not stated),.,5,23,.,.,.,.
CC1(O)CC(c2ccc(Cl)cc2)=NN1C(=O)c1ccc([N+](=O)[O-])cc1 (configuration not stated),5,17,20,41*,-8,68*,70*
COc1ccc(NC(=O)C2=C(C)Nc3ncnn3C2c2ccccc2C(F)(F)F)c(OC)c1 (configuration not stated),2,-10,-5,-3,-3,8,.
COc1cccc(-c2oc3c(c2-c2ccc(Br)nc2)C(O)CCC3)c1 (configuration not stated),.,1,3,.,.,.,.
CN(C)S(=O)(=O)c1ccc2c(c1)/C(=C/c1cc3c([nH]1)CCCC3)C(=O)N2,-315,13,49*,40*,-5,21,23
COc1cc(/C=C2\SC(c3ccc(C)cc3)=NC2=O)cc(OC)c1O,-5,38,11,56*,-11,65*,77*
CC1(C(=O)NCC(F)(F)F)CCN1C(=O)Cc1ccc(-c2ccccc2)cc1 (configuration not stated),.,1,3,.,.,.,.
COc1cc(/C=C/C(=O)CC(=O)/C=C/c2ccc(O)c(OC)c2)ccc1O,-71,37,14,62*,-10,66*,93*
Cc1ncc(CO)c(/C=N/Nc2ccc(C(F)(F)F)cn2)c1O,-14,48*,11,63*,-12,69*,89*
CCOC(=O)[C@]12CCCC=C1N(CCc1ccc(OC)c(OC)c1)C(=O)[C@H](CC(=O)NCCc1ccccc1OC)C2,.,.,9,.,.,.,.
N#Cc1ccc(OCC(O)CN2CCN(CC(O)COc3ccc(C#N)cc3)CC2)cc1 (configuration not stated),1,8,15,8,0,-1,.
CN(C)CC(=O)c1ccc(-c2ccccc2)cc1,6,9,0,46*,-11,30,73*
COc1cc(C2N(c3ccccc3)CCN2c2ccccc2)ccc1OC(C)=O,-5,-1,5,14,0,13,.
O=C(O)CCCCCN1C(=O)/C(=C\c2ccc(-c3ccc(Cl)cc3)o2)SC1=S,-206,22,1,10,-5,21,.
O=[N+]([O-])c1ccccc1-c1ccc(/C=N/n2cnnc2)o1,0,-10,-10,-4,8,-22,.
CCOc1ccccc1C(=O)N[C@H](C(=O)OCc1csc(CC(=O)Nc2ccc(C)cc2)n1)C(C)C,-3,0,19,-3,-3,9,.
CCOC(=O)[C@H]1[C@H]2COc3cc(OC)ccc3[C@@H]2N2C(=O)[C@@H](CO)NC(=O)[C@@]12C,.,.,.,51*,-9,.,88*
CCOc1cnn(-c2cc(Oc3ccc(C)cc3)ncn2)c(=O)c1Cl,-16,-3,8,-13,0,13,.
Cc1ccc(Nc2cc(C)nn2-c2nc(C)cc(=O)[nH]2)cc1,31,64*,90*,87*,-16,82*,108*
CN(Cc1cccc(F)c1)C(=O)c1cccc(S(=O)(=O)N2CCN(Cc3ccccc3)CC2)c1,1,-15,5,1,-3,1,.
CN1CCCC(OC(=O)c2cc(Br)ccc2Cl)C1 (configuration not stated),8,0,3,51*,-4,16,35
O=C(COC(=O)c1ccc[nH]c1=O)NCCCc1ccccc1,-3,3,1,-2,-3,8,.
COc1ccc(/C=N\Nc2ccc([N+](=O)[O-])cc2)c(C(=O)O)c1OC,3,15,-4,47*,-5,24,60*
CC1(C)CC2(CC(c3ccccc3F)c3cc(Cl)c(O)cc3O2)NC(=S)N1 (configuration not stated),-3,13,-5,48*,-5,-1,112*
COc1ccc(-n2cc(-c3ccc(OC)c(OC)c3)[nH]c2=S)cc1,3,-9,9,10,-2,-13,.
CCn1cc(C(=O)O)c(=O)c2cc(F)c(N3CCN(S(=O)(=O)c4ccc5c(c4)OCCO5)CC3)cc21,-10,6,7,-8,-2,14,.

# Bioassay records as filed in PubChem BioAssay.
